pEC50, pKi: −log10 of the molar value.
How the values were obtained:
[1] = test system: Human immunodeficiency virus 1; assay: Antiviral activity in HIV-1 infected H9 cells; assay type: functional; settings: Human immunodeficiency virus 1, H9; read-out: ED50 (the source's name)
Outline: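 H9 cells infected with HIV-1 IIIB at MOI about 0.005, spun down (200g, 10 min), resuspended at 8 × 10^5 cells/mL in RPMI Complete and mixed with compound; final DMSO 0.1%, triplicate per concentration. After 5 days at 37 °C in 5% CO2, supernatant p24 antigen was measured by ELISA. ED50 is the drug amount that reduces p24 by 50% versus DMSO drug-free controls.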

[2] = Median cell culture toxic dose was evaluated against H9 cell line; assay type: ADME, cell-based; settings: human, H9 cells; read-out: CCTD50
[3] = molecular target: Human immunodeficiency virus type 1 protease (Human immunodeficiency virus 1, UniProt Q72874); assay: Binding affinity against HIV-1 protease

| Structure (SMILES) | pEC50 [1] | CC50 [2] [nM] | pKi [3] |
| --- | --- | --- | --- |
| O=c1c2c(oc(O)c1C(c1cccc(NS(=O)(=O)c3ccccn3)c1)C1CC1)CCCCCC2 (configuration not stated) | 5.34 | > 30000 | 8.66 |
| CC(C)C(c1cccc(NS(=O)(=O)c2ccc(F)cc2)c1)c1c(O)c2c(oc1=O)CCCCCC2 (configuration not stated) | < 5.00 | > 30000 | 7.96 |
| N#Cc1cccc(S(=O)(=O)Nc2cccc(C(c3c(O)oc4c(c3=O)CCCCCC4)C3CC3)c2)c1 (configuration not stated) | < 5.52 | > 30000 | 9.22 |
| CCC(c1cccc(NS(=O)(=O)c2ccc(C#N)cc2)c1)c1c(O)c2c(oc1=O)CCCCCC2 (configuration not stated) | 5.48 | > 30000 | 8.51 |
| O=c1c2c(oc(O)c1C(c1cccc(NS(=O)(=O)c3cccc4cccnc34)c1)C1CC1)CCCCCC2 (configuration not stated) | 5.85 | 82000 | 8.72 |
| O=C(O)c1ccc(S(=O)(=O)Nc2cccc(C(c3c(O)c4c(oc3=O)CCCCCC4)C3CC3)c2)cc1 (configuration not stated) | < 5.00 | > 30000 | 7.96 |
| NC(=O)c1ccc(S(=O)(=O)Nc2cccc(C(c3c(O)c4c(oc3=O)CCCCCC4)C3CC3)c2)cc1 (configuration not stated) | 5.24 | > 30000 | 8.72 |
| COC(=O)c1cccc(S(=O)(=O)Nc2cccc(C(c3c(O)c4c(oc3=O)CCCCCC4)C3CC3)c2)c1 (configuration not stated) | 5.59 | > 30000 | 8.85 |
| O=c1c2c(oc(O)c1C(c1cccc(NS(=O)(=O)c3ccc(I)cc3)c1)C1CC1)CCCCCC2 (configuration not stated) | 5.28 | > 30000 | 8.51 |
| O=c1c2c(oc(O)c1C(c1cccc(NS(=O)(=O)c3cccc4ccccc34)c1)C1CC1)CCCCCC2 (configuration not stated) | 5.44 | > 30000 | 8.26 |
| O=c1c2c(oc(O)c1C(c1cccc(NS(=O)(=O)c3ccc(OC(F)(F)F)cc3)c1)C1CC1)CCCCCC2 (configuration not stated) | 5.47 | > 30000 | 8.40 |
| O=C(O)c1cccc(S(=O)(=O)Nc2cccc(C(c3c(O)c4c(oc3=O)CCCCCC4)C3CC3)c2)c1 (configuration not stated) | < 5.00 | > 30000 | 8.35 |
| [N-]=[N+]=Nc1ccc(S(=O)(=O)Nc2cccc(C(c3c(O)oc4c(c3=O)CCCCCC4)C3CC3)c2)cc1 (configuration not stated) | 5.77 | > 30000 | 8.59 |
| CC(C)C(c1cccc(NS(=O)(=O)c2ccc(Cl)cc2)c1)c1c(O)c2c(oc1=O)CCCCCC2 (configuration not stated) | < 5.00 | > 30000 | 7.74 |
| O=c1c2c(oc(O)c1C(c1cccc(NS(=O)(=O)c3cccc(Cl)c3)c1)C1CC1)CCCCCC2 (configuration not stated) | 5.49 | > 30000 | 8.57 |
| Cc1cccc(S(=O)(=O)Nc2cccc(C(c3c(O)c4c(oc3=O)CCCCCC4)C3CC3)c2)c1 (configuration not stated) | 5.40 | > 30000 | 8.28 |
| CCCC(c1cccc(NS(=O)(=O)c2cn(C)cn2)c1)c1c(O)c2c(oc1=O)CCCCCC2 (configuration not stated) | 5.60 | > 30000 | 10.00 |
| CC(C)C(c1cccc(NS(=O)(=O)c2ccc(C#N)cc2)c1)c1c(O)c2c(oc1=O)CCCCCC2 (configuration not stated) | < 5.00 | > 30000 | 8.23 |
| O=c1c2c(oc(O)c1C(c1cccc(NS(=O)(=O)c3cc(Cl)cc(Cl)c3)c1)C1CC1)CCCCCC2 (configuration not stated) | < 5.00 | > 30000 | 8.16 |
| COc1ccc(S(=O)(=O)Nc2cccc(C(c3c(O)c4c(oc3=O)CCCCCC4)C3CC3)c2)cc1OC (configuration not stated) | 5.39 | > 30000 | 8.17 |
| O=c1c2c(oc(O)c1C(c1cccc(NS(=O)(=O)c3ccc(Br)cc3)c1)C1CC1)CCCCCC2 (configuration not stated) | 5.49 | > 30000 | 8.68 |
| O=c1c2c(oc(O)c1C(c1cccc(NS(=O)(=O)c3ccc(Cl)c(Cl)c3)c1)C1CC1)CCCCCC2 (configuration not stated) | 5.47 | > 30000 | 8.39 |
| O=c1c2c(oc(O)c1C(c1cccc(NS(=O)(=O)c3ccc4ccccc4n3)c1)C1CC1)CCCCCC2 (configuration not stated) | 5.27 | > 30000 | 9.40 |
| CC(C)(C)c1ccc(S(=O)(=O)Nc2cccc(C(c3c(O)c4c(oc3=O)CCCCCC4)C3CC3)c2)cc1 (configuration not stated) | < 5.00 | > 30000 | 7.49 |

Source: ChEMBL document CHEMBL1129987, “Structure-based design of nonpeptidic HIV protease inhibitors: the sulfonamide-substituted cyclooctylpyramones” (J Med Chem, 1997)
